In ChEMBL document CHEMBL1125009, “Variation in the aromatic ring of cromakalim: antihypertensive activity of pyranopyridines and 6-alkyl-2H-1-benzopyrans” (1990):

Key:
Type in all cases: functional, Artery
Rattus norvegicus [1] = assay: The maximum fall in systolic blood pressure was determined at a dose of 10 mg/kg after oral administration in rats
Summary of the method: (§1)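 Conscious spontaneously hypertensive rats (Japanese Okamoto strain, 14–24 weeks old), used only if systolic pressure was >180 mmHg, six per dose level. Dosed by oral needle into the esophagus as a solution or suspension in 1% w/v methylcellulose. Systolic pressure was read by tail-cuff, each reading the mean of at least six recordings, before dosing and at intervals from 1 to 6 h. The maximum fall was taken.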

Rattus norvegicus [2] = assay: The maximum fall in systolic blood pressure was determined at a dose of 3.0 mg/kg after oral administration in rats; summary of the method: as §1
Rattus norvegicus [3] = assay: The maximum fall in systolic blood pressure was determined at a dose of 0.3 mg/kg after oral administration in rats; summary of the method: as §1
Rattus norvegicus [4] = assay: The maximum fall in systolic blood pressure was determined at a dose of 1 mg/kg after oral administration in rats; summary of the method: as §1
Rattus norvegicus [5] = assay: The maximum fall in systolic blood pressure was determined at a dose of 1.0 mg/kg after oral administration in rats; summary of the method: as §1
Rattus norvegicus [6] = assay: The maximum fall in systolic blood pressure was determined at a dose of 0.1 mg/kg after oral administration in rats; summary of the method: as §1
Rattus norvegicus [7] = assay: The maximum fall in systolic blood pressure was determined at a dose of 3 mg/kg after oral administration in rats; summary of the method: as §1
Rattus norvegicus [8] = assay: The maximum fall in systolic blood pressure was determined at a dose of 10.0 mg/kg after oral administration in rats; summary of the method: as §1

Compound | Max fall in blood pressure (Rattus norvegicus [3]) [%] | Max fall in blood pressure (Rattus norvegicus [5]) [%] | Max fall in blood pressure (Rattus norvegicus [7]) [%] | further results
CC1(C)Oc2ncccc2[C@@H](N2CCCC2=O)[C@@H]1O |  |  |  | Max fall in blood pressure (Rattus norvegicus [1]): 5%
CC(=O)NC1c2cc(C)ccc2OC(C)(C)[C@H]1O (some centres not stated) | 9 |  |  | Max fall in blood pressure (Rattus norvegicus [2]): 20%
CC1(C)Oc2cnccc2[C@@H](N2CCCC2=O)[C@@H]1O |  |  |  | Max fall in blood pressure (Rattus norvegicus [1]): 41%; Max fall in blood pressure (Rattus norvegicus [4]): 7%
CC(=O)N[C@@H]1c2cnccc2OC(C)(C)[C@H]1O | 14 | 43 |  | 
CCc1ccc2c(c1)C(N1CCCC1=O)[C@H](O)C(C)(C)O2 (some centres not stated) | 11 | 54 |  | 
CC(C)c1ccc2c(c1)C(N1CCCC1=O)[C@H](O)C(C)(C)O2 (some centres not stated) | 17 | 36 |  | Max fall in blood pressure (Rattus norvegicus [2]): 60%
CC(C)(C)c1ccc2c(c1)C(N1CCCC1=O)[C@H](O)C(C)(C)O2 (some centres not stated) | 9 | 39 |  | Max fall in blood pressure (Rattus norvegicus [2]): 49%
CC1(C)Oc2ccncc2[C@@H](N2CCCCC2=O)[C@@H]1O | 55 | 56 |  | Max fall in blood pressure (Rattus norvegicus [6]): 24%
CC1(C)C=C(N2CCCCC2=O)c2cnccc2O1 |  |  | 37 | Max fall in blood pressure (Rattus norvegicus [4]): 14%
CC1(C)Oc2ccc(C(F)(F)F)cc2C(N2CCCC2=O)[C@@H]1O (some centres not stated) | 26 |  |  | Max fall in blood pressure (Rattus norvegicus [6]): 17%
CC1(C)Oc2ccncc2[C@@H](N2CCCC2=O)[C@@H]1O |  |  | 41 | Max fall in blood pressure (Rattus norvegicus [4]): 39%
CC1(C)Oc2ccc(-c3ccccc3)cc2C(N2CCCC2=O)[C@@H]1O (some centres not stated) |  |  | 14 | Max fall in blood pressure (Rattus norvegicus [8]): 20%
Cc1ccc2c(c1)C(N1CCCC1=O)[C@H](O)C(C)(C)O2 (some centres not stated) |  |  | 12 | Max fall in blood pressure (Rattus norvegicus [1]): 49%
CC1(C)Oc2ccc(C3CCCC3)cc2C(N2CCCC2=O)[C@@H]1O (some centres not stated) |  | 24 |  | Max fall in blood pressure (Rattus norvegicus [8]): 66%
CC1(C)Oc2cccnc2[C@@H](N2CCCC2=O)[C@@H]1O |  |  |  | Max fall in blood pressure (Rattus norvegicus [1]): 15%
Cc1ccc2c(c1)C(N1CCCCC1=O)[C@H](O)C(C)(C)O2 (some centres not stated) | 16 | 33 | 56 | 
CCCc1ccc2c(c1)C(N1CCCC1=O)[C@H](O)C(C)(C)O2 (some centres not stated) |  |  | 42 | Max fall in blood pressure (Rattus norvegicus [4]): 17%
CC1(C)Oc2cc[n+]([O-])cc2[C@@H](N2CCCCC2=O)[C@@H]1O | 39 | 68 |  | 
CC1(C)Oc2ccccc2C(N2CCCC2=O)[C@@H]1O (some centres not stated) |  |  |  | Max fall in blood pressure (Rattus norvegicus [1]): 49%
CC1(C)Oc2ccc(C#N)cc2C(N2CCCC2=O)C1O (configuration not stated) [CROMAKALIM] | 39 | 47 |  | Max fall in blood pressure (Rattus norvegicus [6]): 13%
